This is an account of results in EPA's CvTdb concentration-time database.

Series [1] has as its system Rat. The experiment in a line: concentration in liver after dosing. The following applies: 1 h; dosed: Bis 2-Chloroethoxy Methane; 20 mg/kg; iv; Female; F344.
For series [2], the system named is Rat. Description: concentration in heart after dosing. The following applies: 1 h; dosed: Bis 2-Chloroethoxy Methane; 20 mg/kg; iv; Male; F344.
The test system of series [3] is Rat. Description: concentration in heart after dosing. The following applies: 6 h; dosed: Bis 2-Chloroethoxy Methane; 20 mg/kg; iv; Male; F344.
The subject of series [4] is Rat. Description: concentration in thymus after dosing. The note with it: 2 h; dosed: Bis 2-Chloroethoxy Methane; 20 mg/kg; iv; Female; F344.
The subject of series [5] is Rat. Description: concentration in plasma after dosing. The note with it: 40 min; dosed: Bis 2-Chloroethoxy Methane; 20 mg/kg; iv; Male; F344.
For series [6], the system named is Rat. The experiment in a line: concentration in plasma after dosing. The following applies: dosed: Bis 2-Chloroethoxy Methane, 40 mg/kg, iv, Male, Harlan Sprague Dawley.
Series [7] relates to Rat. The experiment in a line: concentration in plasma after dosing. The following applies: 4 h; dosed: Bis 2-Chloroethoxy Methane; 20 mg/kg; iv; Male; F344.
Series [8] has as its system Rat. Description: concentration in plasma after dosing. The following applies: 40 min; dosed: Bis 2-Chloroethoxy Methane; 20 mg/kg; iv; Female; F344.
The test system of series [9] is Rat. Description: concentration in thymus after dosing. The note with it: 5 h; dosed: Bis 2-Chloroethoxy Methane; 20 mg/kg; iv; Male; F344.
For series [10], the system named is Rat. The experiment in a line: concentration in plasma after dosing. The following applies: dosed: Bis 2-Chloroethoxy Methane, 40 mg/kg, iv, Male, Harlan Sprague Dawley. The source holds these as a separate data set.
Series [11] concerns Rat. The experiment in a line: concentration in plasma after dosing. The note with it: 6 h; dosed: Bis 2-Chloroethoxy Methane; 20 mg/kg; iv; Male; F344.
Series [12] relates to Rat. Description: concentration in liver after dosing. The note with it: 0.5 h; dosed: Fluorotelomer alcohol 8+2; 80 mg/kg; oral; Female; Harlan Sprague Dawley.
The test system of series [13] is Rat. Description: concentration in liver after dosing. The following applies: 1 h; dosed: Fluorotelomer alcohol 8+2; 24 mg/kg; oral; Male; Harlan Sprague Dawley.
The subject of series [14] is Rat. The experiment in a line: concentration in plasma after dosing. The note with it: dosed: Fluorotelomer alcohol 8+2, 12 mg/kg, oral, Male, Harlan Sprague Dawley.
The subject of series [15] is Rat. The experiment in a line: concentration in plasma after dosing. The note with it: 0.25 h; dosed: Di-n-butyl phthalate; 100 mg/kg; oral; Male; Sprague-Dawley.
In series [16] the test system is Rat. The experiment in a line: concentration in plasma after dosing. The note with it: 2 h; dosed: Di-n-butyl phthalate; 50 mg/kg; oral; Male; Sprague-Dawley.
Series [17] deals with Rat. Description: concentration in plasma after dosing. The note with it: 1 h; dosed: Di-n-butyl phthalate; 50 mg/kg; oral; Male; Sprague-Dawley.
Series [18] relates to Rat. Description: concentration in plasma after dosing. The following applies: 4 h; dosed: Di-n-butyl phthalate; 100 mg/kg; oral; Male; Sprague-Dawley.
Series [19] deals with Rat. Description: concentration in plasma after dosing. The note with it: 3 h; dosed: Di-n-butyl phthalate; 50 mg/kg; oral; Male; Sprague-Dawley.
In series [20] the test system is Rat. Description: concentration in plasma after dosing. The note with it: dosed: Perfluorodecanoic acid, 2 mg/kg, oral, Male, Harlan Sprague Dawley.
Series [21] has as its system Rat. The experiment in a line: concentration in plasma after dosing. The following applies: dosed: Perfluorodecanoic acid, 2 mg/kg, iv, Male, F344.
For series [22], the system named is Rat. The experiment in a line: concentration in plasma after dosing. The following applies: 1.5 h; dosed: Primidone; 80 mg/kg; oral; Female; F344.
The subject of series [23] is Rat. Description: concentration in plasma after dosing. The following applies: 12 h; dosed: Primidone; 30 mg/kg; oral; Female; F344.
The subject of series [24] is Rat. The experiment in a line: concentration in plasma after dosing. The note with it: 12 h; dosed: Primidone; 130 mg/kg; oral; Male; Harlan Sprague Dawley.
Series [25] deals with Rat. The experiment in a line: concentration in heart after dosing. The following applies: 5.333 h; dosed: Thiodiglycolic Acid; 20 mg/kg; iv; Female; Harlan Sprague Dawley.
In series [26] the test system is Rat. Description: concentration in heart after dosing. The following applies: 2 h; dosed: Thiodiglycolic Acid; 20 mg/kg; iv; Male; Harlan Sprague Dawley.
The subject of series [27] is Rat. Description: concentration in liver after dosing. The following applies: 40 min; dosed: Thiodiglycolic Acid; 20 mg/kg; iv; Male; Harlan Sprague Dawley.
For series [28], the system named is Rat. The experiment in a line: concentration in heart after dosing. The note with it: 10 min; dosed: Thiodiglycolic Acid; 20 mg/kg; iv; Male; F344.
The subject of series [29] is Rat. The experiment in a line: concentration in liver after dosing. The note with it: 6.667 h; dosed: Thiodiglycolic Acid; 20 mg/kg; iv; Female; Harlan Sprague Dawley.
For series [30], the system named is Rat. The experiment in a line: concentration in heart after dosing. The note with it: 1 h; dosed: Thiodiglycolic Acid; 20 mg/kg; iv; Female; Harlan Sprague Dawley.
Series [31] has as its system Rat. The experiment in a line: concentration in heart after dosing. The following applies: 40 min; dosed: Thiodiglycolic Acid; 20 mg/kg; iv; Male; Harlan Sprague Dawley.
The test system of series [32] is Rat. The experiment in a line: concentration in thymus after dosing. The following applies: 20 min; dosed: Thiodiglycolic Acid; 20 mg/kg; iv; Female; F344.
Series [33] concerns Rat. Description: concentration in thymus after dosing. The following applies: 40 min; dosed: Thiodiglycolic Acid; 20 mg/kg; iv; Male; Harlan Sprague Dawley.
In series [34] the test system is Rat. Description: concentration in thymus after dosing. The following applies: 1 h; dosed: Thiodiglycolic Acid; 20 mg/kg; iv; Female; Harlan Sprague Dawley.
In series [35] the test system is Rat. The experiment in a line: concentration in plasma after dosing. The following applies: 4 h; dosed: Thiodiglycolic Acid; 20 mg/kg; iv; Female; Harlan Sprague Dawley.
The next series has as its system human. Description: concentration in plasma after dosing; negative times count back from the end of exposure. The following applies: dosed: trichloroethylene, 100 ppm, inhalation, duration: 4 hr, person, during exposure. Summed up: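 Concentration-versus-time or amount-versus-time points were compiled from published in vivo toxicokinetic studies and from two structured collections. The studies were found by PubMed searching, classifier screening and manual review. Points were mostly digitised from plot screenshots with WebPlotDigitizer, otherwise copied from tables, and kept in the reported units. Dose, route, subject details and medium were curated by hand from each paper, and sampling and analytical methods follow each source and were often unreported.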

The compound `ClCCOCOCCCl` [Bis 2-Chloroethoxy Methane] came in with a concentration in liver with Rat [1] of 343 ng/g. For the same compound, the results for the concentration in heart in the series on Rat [2] and in the series with Rat [3] were 2450 ng/g and 19.3 ng/g, respectively. Also, the results for the concentration in thymus in the series with Rat [4] and in the series with Rat [9] were 264 ng/g and 49 ng/g, respectively. The concentration in plasma was 1590 ng/mL in the series with Rat [5]; 22300 ng/mL in the series on Rat [6] (10 min); 72.8 ng/mL in the series on Rat [6] (5.333 h); 118 ng/mL in the series on Rat [7]; 1410 ng/mL in the series on Rat [8]; 8120 ng/mL in the series on Rat [10] (40 min). Moreover, the results for the concentration in plasma in the series with Rat [10] (8 h) and in the series with Rat [11] were 22 ng/mL and 12.2 ng/mL, respectively.
In the case of `OCCC(F)(F)C(F)(F)C(F)(F)C(F)(F)C(F)(F)C(F)(F)C(F)(F)C(F)(F)F` [Fluorotelomer alcohol 8+2], the concentration in liver turned out to be 4040 ng/g in the series with Rat [12] and 4650 ng/g in the series with Rat [13]. The concentration in plasma in the series on Rat [14] (1 h) was determined as 329 ng/mL; with Rat [14] (24 h), 0.982 ng/mL.
On to `CCCCOC(=O)c1ccccc1C(=O)O` [Mono-n-butyl phthalate], for which the concentration in plasma was determined as 13200 ng/mL with Rat [15]; 809 ng/mL in the series on Rat [16]; 3070 ng/mL with Rat [17]; 3210 ng/mL with Rat [18]; 1180 ng/mL in the series with Rat [19].
In the case of `O=C(O)C(F)(F)C(F)(F)C(F)(F)C(F)(F)C(F)(F)C(F)(F)C(F)(F)C(F)(F)C(F)(F)F` [Perfluorodecanoic acid], the concentration in plasma with Rat [20] (0.5 h) was found to be 1690 ng/mL; in the series with Rat [20] (24 h), 6460 ng/mL; in the series on Rat [20] (1848 h), 968 ng/mL; in the series on Rat [21] (1 h) it was 6520 ng/mL; with Rat [21] (528 h) it was 4120 ng/mL; in the series with Rat [21] (3360 h) it was 71.5 ng/mL.
Take `CCC1(c2ccccc2)C(=O)NC(=O)NC1=O` [Phenobarbital]: the concentration in plasma with Rat [22] was 800 ng/mL; in the series on Rat [23] it was 930 ng/mL; in the series on Rat [24], 2490 ng/mL.
On to `O=C(O)CSCC(=O)O` [Thiodiglycolic Acid], for which the concentration in heart in the series on Rat [25] was 642 ng/g; with Rat [26] it was 1440 ng/g; with Rat [28], 8260 ng/g; with Rat [30], 2560 ng/g; in the series with Rat [31], 2320 ng/g. In addition, the concentration in liver in the series with Rat [27] stood at 183000 ng/g; in the series on Rat [29] it was 7100 ng/g. In addition, the concentration in thymus in the series on Rat [32] turned out to be 4680 ng/g; with Rat [33] it was 3430 ng/g; in the series with Rat [34], 2580 ng/g. In addition, the concentration in plasma with Rat [35] stood at 360 ng/mL.
For the compound `O=C(O)C(Cl)Cl` [dichloroacetic acid], the concentration in plasma was 5 ng/mL in the series on human (-1 h), 4 ng/mL with human (-2 h) and 5 ng/mL with human (-3 h).
